# Test results as given in ChEMBL document CHEMBL1140167, “Meroditerpenoids from the brown alga Sargassum siliquastrum” (J Nat Prod, 2008).
# Key:
# [1] = Inhibition of Staphylococcus aureus sortase A
# [2] = system: Radical scavenging activity; test: Antioxidant activity assessed as DPPH radical scavenging activity; assay type: functional
# How it was run: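 DPPH radical-scavenging test; activity expressed as RC50, reported in µg/mL.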
# Isocitrate lyase = Isocitrate lyase (Candida albicans, UniProt Q9P8Q7); test: Inhibition of Candida albicans isocitrate lyase
# Sequence of Isocitrate lyase (Q9P8Q7 whole entry): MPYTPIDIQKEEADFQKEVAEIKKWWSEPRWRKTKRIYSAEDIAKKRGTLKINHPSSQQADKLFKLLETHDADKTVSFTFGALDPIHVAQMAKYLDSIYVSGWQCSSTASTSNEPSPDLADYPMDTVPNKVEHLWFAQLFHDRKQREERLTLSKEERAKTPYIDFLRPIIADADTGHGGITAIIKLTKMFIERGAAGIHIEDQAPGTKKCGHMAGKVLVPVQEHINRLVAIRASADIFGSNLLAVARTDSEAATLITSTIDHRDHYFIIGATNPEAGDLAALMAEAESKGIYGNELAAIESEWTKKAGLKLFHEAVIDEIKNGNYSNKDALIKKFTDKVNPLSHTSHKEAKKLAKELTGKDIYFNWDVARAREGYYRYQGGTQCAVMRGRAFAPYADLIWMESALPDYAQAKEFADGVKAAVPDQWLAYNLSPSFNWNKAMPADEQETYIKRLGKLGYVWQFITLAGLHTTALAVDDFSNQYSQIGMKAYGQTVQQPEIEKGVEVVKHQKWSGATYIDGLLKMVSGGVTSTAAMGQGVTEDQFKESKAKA
Structure (SMILES),IC50 [1] [µg/mL],IC50 (Isocitrate lyase) [µM],RC50 [2] [µg/mL]
C=CC(C)(CC/C=C(\C)CCCC(C)C(O)C(=O)C=C(C)C)Oc1ccc(O)cc1CC(=O)OC (configuration not stated),> 200,–,9.12
COC(=O)Cc1cc(O)cc(C/C=C(\C)CC/C=C(\C)CC/C=C(\C)C(=O)[C@@H](O)C=C(C)C)c1O,23,–,0.31
CC(C)=CC(O)C(=O)/C(C)=C/CC/C(C)=C/CCC(C)(O)CCc1cc(O)cc(C)c1O (configuration not stated),> 200,112,0.24
COC(=O)Cc1cc(O)cc(C/C=C(/C)CCC(=O)C(C)CC/C=C(\C)C[C@H](O)C=C(C)C)c1O (some centres not stated),23,–,0.1
C=CC(C)(CC/C=C(\C)C[C@@H]1C=C(C)C(=O)[C@H]1C=C(C)C)Oc1ccc(O)cc1CC(=O)OC (some centres not stated),> 200,107,11.7
CC(C)=CCC/C(=C/CC/C(C)=C/CC/C(C)=C/Cc1cc(O)cc(C)c1O)C(=O)O [SARGAHYDROQUINOIC ACID],> 200,117,0.17
COC(=O)CC1(C/C=C(\C)CC/C=C(\C)CC/C=C(\C)[C@@H](O)[C@@H](O)C=C(C)C)CC(=O)C=CC1=O (some centres not stated),23,–,> 300
C=CC(C)(CC/C=C(\C)CCCC(C)C(=O)[C@@H](O)C=C(C)C)Oc1ccc(O)cc1CC(=O)OC (some centres not stated) [NAHOCOL A],> 200,–,11.3
C=CC(C)(CC/C=C(\C)CC/C=C(\C)[C@H](O)C(=O)C=C(C)C)Oc1ccc(O)cc1CC(=O)OC (some centres not stated),> 200,103,14.7
C=CC(C)(CC/C=C(\C)CCCC(C)[C@@H](O)C(=O)C=C(C)C)Oc1ccc(O)cc1CC(=O)OC (some centres not stated),> 200,–,17.2
C=CC(C)(CC/C=C(\C)CC/C=C(\C)C(=O)[C@@H](O)C=C(C)C)Oc1ccc(O)cc1CC(=O)OC (some centres not stated),> 200,103,12.6
COC(=O)Cc1cc(O)cc(C/C=C(/C)CC/C=C(\C)CC/C=C(\C)C(=O)[C@@H](O)C=C(C)C)c1O,23,–,0.33
C=CC(C)(CC/C=C(\C)CC/C=C(/C)[C@H](O)C(=O)C=C(C)C)Oc1ccc(O)cc1CC(=O)OC (some centres not stated),> 200,103,23.2
COC(=O)Cc1cc(O)cc(C/C=C(\C)CC/C=C(\C)CCCC(C)C(=O)[C@@H](O)C=C(C)C)c1O (some centres not stated),23,–,0.3
C=CC(C)(CC/C=C(\C)CCCC(C)C(O)/C=C/C(=C)C)Oc1ccc(O)cc1CC(=O)OC (configuration not stated),> 200,106,12.4

# Further lines, with some results ahead:
IC50 [1] [µg/mL],IC50 (Isocitrate lyase) [µM],Structure (SMILES),RC50 [2] [µg/mL]
23,–,COC(=O)Cc1cc(O)cc(C/C=C(\C)CC/C=C(\C)CC/C=C(\C)[C@@H](O)[C@@H](O)C=C(C)C)c1O [ISONAHOCOL D2],0.12
23,–,COC(=O)Cc1cc(O)cc(C/C=C(/C)CC/C=C(\C)CC/C=C(\C)[C@@H](O)[C@@H](O)C=C(C)C)c1O [ISONAHOCOL D1],0.13
> 200,–,C=CC(C)(CC/C=C(\C)CC/C=C(\C)[C@@H](O)[C@H](O)C=C(C)C)Oc1ccc(O)cc1CC(=O)OC (some centres not stated) [NAHOCOL D2],12.4
> 200,–,C=CC(C)(CC/C=C(\C)CC/C=C(\C)[C@@H](O)[C@@H](O)C=C(C)C)Oc1ccc(O)cc1CC(=O)OC (some centres not stated) [NAHOCOL D1],18.5
> 200,–,C=CC(C)(CC/C=C(\C)CCCC(C)C(=O)[C@H](O)C=C(C)C)Oc1ccc(O)cc1CC(=O)OC (some centres not stated) [NAHOCOL A1],12.7
